In PubChem BioAssay AID504383 (The Scripps Research Institute Molecular Screening Center, 2011):
Several values for one entry are separate records, joined by “and”; a condition that tells them apart may be missing. Identical values can stand only once. The whole screen tested about 2,500 compounds, of which about 1,200 (48%) were called active.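 Rule for the calls: active = mean activation above the low control average plus 3 SD, as set in the primary screen (cut at about 12% in these data); inactive = the rest.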 So high a share suggests a set chosen from earlier hits. The list shows a part of the results. Where a structure was tested more than once in an assay, its records may differ in their call.

molecular target: Troponin I, cardiac muscle (Homo sapiens) + Troponin T, cardiac muscle (Homo sapiens) + Troponin C, slow skeletal and cardiac muscles (Homo sapiens) (UniProt P19429+P45379+P63316); assay: calcium sensitizers of cardiac thin filaments – biochemical, IANBD-TnC fluorescence, triplicate, confirmation (AID 504383); details: IANBD-labeled cardiac RTF, Ca2+ sensitivity fluorescence; at 7.2 µM; stronger effect = higher value; scaled from EC20 to saturating calcium; tested at EC20 calcium, 0.472 mM;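 note: 0% = DMSO at 0.472 mM calcium and 100% = DMSO at 2.9 mM calcium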
In short: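 material = labelled regulated thin filaments | probe or stimulus = Ca2+ 0.472 mM, EC20 level | dosing = single nominal compound dose of 7.2 µM | schedule = 15 min at 25 °C | signal = fluorescence intensity of labelled filaments | evaluation = fluorescence gain scaled between EC20 and EC100 calcium controls | benchmarks = low control EC20 calcium, high control EC100 calcium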

| SMILES | activation |
| --- | --- |
| CS(=O)(=O)N(CC(=O)O)Cc1cccc(CN(CC(=O)O)S(C)(=O)=O)c1 | 9.58% (inactive) |
| N#Cc1ccc(CSc2nnc(-c3cnccn3)o2)cc1 | 221% (active) |
| CC(C)(CO)NCC#Cc1ccccc1 | 5.16% (inactive) |
| O=C(COc1ccccc1F)NC1CC1 | 66.3% (active) |
| CCOc1nc(OCC)c2[nH]c(C(=O)O)c(Br)c2n1 | 4.87% (inactive) |
| CC(Oc1ccc(F)cc1)C(=O)Nc1sc2c(c1C(=O)NCc1cccnc1)CCCC2 (configuration not stated) | 83.6% (active) |
| N=c1oc2c3c4c(cc2cc1C(=O)Nc1ccccc1)CCCN4CCC3 | 88.7% (active) |
| O=C1c2cccc3cccc(c23)C(=O)N1CC1CCN(S(=O)(=O)c2ccc(F)cc2)CC1 | 134% (active) |
| CC(C)c1ccc(/C=C2\Oc3c(ccc(O)c3CN3CCN(C)CC3)C2=O)cc1 | 7.76% (inactive) |
| CCN1/C(=C/c2ccc3cc(C)cc(C)c3[n+]2CC)Sc2cc(C)ccc21 | 14.7% (active) |
| COc1ccc2cc(C(=O)N/N=C/c3sc4ccccc4c3O)ccc2c1 | 277% (active) |
| COc1ccccc1N1CCN(C(=O)CCC(=O)O)CC1 | 4.12% (inactive) |
| Cc1ccc(CNC(=O)c2ccc(S(=O)(=O)N3CCCCC3)cc2)cc1 | 6.31% (inactive) |
| O=C(COC(=O)C1CC2C=CC1C2)Nc1cccc(S(=O)(=O)N2CCCCCC2)c1 (configuration not stated) | 5.75% (inactive) |
| Cc1cc(NC(=O)COC(=O)C(Cc2ccccc2)NC(=O)c2ccco2)no1 (configuration not stated) | 39.2% (active) |
| Brc1ccc(-c2cnnc(N3CCCC3)n2)cc1 | 184% (active) |
| CCOc1ccc(C2CC(c3c(O)c4ccccc4oc3=O)=NN2c2ccccc2)cc1OC (configuration not stated) | 22.3% (active) |
| CCC1(c2ccccc2)NC(=O)N(CC(=O)Nc2ccc(OC)nc2)C1=O (configuration not stated) | 11% (inactive) |
| CCOC(=O)C1=C(C)N(CCCCCC(=O)O)C(=O)NC1c1ccccc1Cl (configuration not stated) | 6.32% (inactive) |
| CCOC(=O)c1c(NC(=S)N2CCN(C)CC2)sc2c1CCN(C(=O)OCC)C2 | 7.96% (inactive) |
| COc1ccc(/C=N/NC(=O)C(Cc2c[nH]c3ccccc23)NC(=O)OCC(C)C)cc1[N+](=O)[O-] (configuration not stated) | 7.99% (inactive) |
| O=C1/C(=C/c2cccc(F)c2)Oc2cc(O)ccc21 | 5.33% (inactive) |
| COC(=O)c1ccc(-c2ccc(F)cc2)nc1C | -3.68% (inactive) |
| C/C(=N/NC(=O)Nc1ccccc1)c1ccc(C)cc1 | 9.45% (inactive) |
| Cc1cccc(NC(=O)CSc2nnc(CSc3nc(C)cc(C)n3)n2Cc2ccco2)c1 | 8.24% (inactive) |

| SMILES | activation |
| --- | --- |
| COc1cc(/C=C2\N=C3CCCCCN3C2=O)ccc1O | 4.57% (inactive) |
| Cc1ccccc1-n1c(O)c(/C=C/C=Nc2ccccc2)c(=O)[nH]c1=O | 19.4% (active) |
| CCCCCCN1C=CC(=C/C=C(\C#N)C(=O)OCC)C=C1 | 501% (active) |
| O=C(NCC1CC1)Nc1cccc(Cl)c1 | 2.84% (inactive) |
| CCOC(=O)C1(CCc2ccccc2)CCN(C(=O)c2occc2C)CC1 | 9.68% (inactive) |
| O=C1NC(=S)S/C1=C/c1ccc(N2CCOCC2)o1 | 18.5% (active) |
| CSCC(O)Cn1[nH]c(=O)c2cc(Cl)c(Cl)cc2c1=O (configuration not stated) | 8.73% (inactive) |
| COc1cc(OC)cc(C(=O)N(Cc2ccco2)c2c(N)n(Cc3ccccc3)c(=O)[nH]c2=O)c1 | 7.79% (inactive) |
| Nc1c(C(=O)Nc2nccs2)sc2nc(-c3cccs3)cc(C(F)(F)F)c12 | 10.7% (inactive) |
| Cc1ccc(CC2C(=O)N(c3ccc(C)cc3)C(=O)C2C)cc1 (configuration not stated) | 7.76% (inactive) |
| COc1cccc(/C=N/Nc2nnc(C)n2N)c1O | 5.74% (inactive) |
| COc1cccc2c1C(=O)c1c(O)c3c(c(O)c1C2=O)C[C@@](O)(C(=O)CO)C[C@@H]3OC1CC(N)C(O)C(C)O1 (some centres not stated) | 9.17% (inactive) |
| Cc1cc([N+](=O)[O-])ccc1-c1ccc(/C=N/NC(=O)c2ccc(Br)o2)o1 | 7.92% (inactive) |
| CCn1c(NC(=O)Nc2cccc(C)c2C)cc2sccc21 | 12.6% (active) |
| COC(=O)c1ccc(Oc2c(F)c(F)nc(N3CCOCC3)c2F)cc1 | 5.29% (inactive) |
| COC(=O)Cc1ccc(NC(=S)NCCCN2CCOCC2)cc1 | 2.97% (inactive) |
| COc1ccc(OC)c(S(=O)(=O)N2CCC(C(=O)NCc3ccccn3)CC2)c1 | 7.51% (inactive) |
| O=C(Nc1ccccc1)C1CC2CCCC(C1)C2=O (configuration not stated) | 8.65% (inactive) |
| Cc1c(CN2CCCC(C)C2)c(O)n(CCO)c(=O)c1C#N (configuration not stated) | 11.9% (active) |
| O=C1c2cccc3c(N4CCCCC4)ccc(c23)C(=O)N1c1ccc(O)cc1 | 10.7% (inactive) |
| CN(C)Cc1c(O)ccc2c1O/C(=C\C=C\c1ccccc1)C2=O | 6.64% (inactive) |
| CCOC(=O)/C(=C\c1c[nH]c2ccccc12)NC(C)=O | 31.7% (active) |
| CN1CC=C2C(C#N)=C(N)C(C#N)(C#N)C(Cc3ccccc3)C2C1 (configuration not stated) | 12.3% (active) |
| COC(=O)[C@H](C)NC(=O)c1cc2c(cn1)[nH]c1ccccc12 | 10.7% (inactive) |
| O=C1S/C(=C/c2ccc(N3CCOCC3)o2)C(=O)N1Cc1c(F)cccc1Cl | 17.9% (active) |

| SMILES | activation |
| --- | --- |
| N#C/C(=C\c1ccc(N2CCOCC2)o1)C(=O)NCC1CCCO1 (configuration not stated) | -0.28% (inactive) |
| COC(=O)CNC(=O)COC(=O)c1cc(F)c(F)cc1Cl | 7.53% (inactive) |
| CCC(C)n1ncn(-c2ccc(N3CCN(c4ccc(OCC5COC(Cn6cncn6)(c6ccc(Cl)cc6Cl)O5)cc4)CC3)cc2)c1=O (configuration not stated) | 390% (active) |
| NC(=O)CC(NC(=O)Cc1ccc(Cl)cc1)c1ccc(N2CCN(c3ccccn3)CC2)c([N+](=O)[O-])c1 (configuration not stated) | 137% (active) |
| O=C(Nn1cnnc1)c1cc([N+](=O)[O-])cc([N+](=O)[O-])c1 | 11.3% (inactive) |
| Cc1ccc(C(=O)N/C(=C/c2ccc(-c3ccc([N+](=O)[O-])cc3)o2)C(=O)NCCCN(C)C)cc1 | 5.11% (inactive) |
| CCOC(=O)C1CCCN(C(=O)C2c3ccccc3Oc3ccccc32)C1 (configuration not stated) | -3.14% (inactive) |
| O=C(NCc1ccco1)C1Cc2ccccc2CN1C(=O)c1ccco1 (configuration not stated) | 2880% (active) |
| O=C1c2c(O)cc(O)cc2O[C@@]12c1c(cc(O)c3c1O[C@H](c1ccc(O)cc1)[C@@H](O)C3)O[C@@H]2c1ccc(O)cc1 | 5.77% (inactive) |
| COc1ccc(N(C(=O)c2ccc(C)cc2)S(=O)(=O)c2cccs2)cc1 | 175% (active) |
| CN(C)c1ccc(/C=C2\SC(=S)N(Nc3ncc(C(F)(F)F)cc3Cl)C2=O)cc1 | 7.16% (inactive) |
| Clc1ccc(-c2cn3nc4c(nc3n2)CCCC4)cc1 | 9.46% (inactive) |
| Cc1ccc(SCC(=O)c2sc(-c3ccccc3)nc2C)cc1 | 35.4% (active) |
| CCN(CC)c1ccc(C=C2SC(=S)NC2=O)cc1 | 57.9% (active) |
| O=C(O)c1ccccc1/C=N/NC(=S)NC1CCCCC1 | 5.68% (inactive) |
| CN1CCC2(CC1)C1CN(C)CC=C1C(C#N)=C(N)C2(C#N)C#N (configuration not stated) | 1.95% (inactive) and 33.7% (active) |
| CCOc1cc(/C=C2\N=C(SC(C)C(N)=O)N(c3ccc(OC(F)F)cc3)C2=O)ccc1O (configuration not stated) | 32.1% (active) |
| COc1cccc(C(=O)NC2CC3CCCC(C2)N3CC(=O)Nc2ccc(N(C)C)cc2)c1 (configuration not stated) | 21.3% (active) |
| CN(C)c1ccc(/C=C/c2nc3ccccc3c(=O)n2CCO)cc1 | 398% (active) |
| CCN(CC)c1ccc2cc(C(C)=O)c(=O)oc2c1 | 0.78% (inactive) |
| Cn1nc(C(F)(F)F)c(-c2ccc(Br)cc2)c1NC(=O)c1ccco1 | 6.3% (inactive) |
| CCOC(=O)c1[nH]c2ccc(OCC)cc2c1CCCN1C(=O)c2ccccc2C1=O | 156% (active) |
| CC1(C)C2CCC(C2)C1(C)N=C1OC(CCl)CS1 (configuration not stated) | 3.58% (inactive) |
| COc1cc(CCCN2C(=S)NC[C@@H]2CC2CCCCC2)cc(OC)c1OC | 88.2% (active) |
| COc1ccc(C(=O)Nc2cc(C(C)=O)c(/C=C/N(C)C)oc2=O)cc1 | 30.3% (active) |

| SMILES | activation |
| --- | --- |
| O=C1N/C(=C\c2ccc(N3CCOCC3)c(F)c2)C(=O)N1Cc1ccccc1 | 5.84% (inactive) |
| COC(=O)c1ccc2c(c1)NC1=C(C(=O)CC(C)(C)C1)C(c1ccncc1)N2 (configuration not stated) | 9.24% (inactive) |
| CCn1cc(/C=C/c2cc[n+](C)cc2)c2ccccc21 | 12.4% (active) |
| O=C(O)CSc1ncnc2scc(-c3ccc(Br)cc3)c12 | 11.7% (active) |
| N=C1/C(=C\c2coc3ccccc3c2=O)C(=O)N=C2SC=CN12 | 12.3% (active) |
| O=C(c1ccc(COc2ccccc2Br)o1)N1N=C(C(F)F)CC1(O)C(F)F (configuration not stated) | 34.5% (active) |
| COc1cccc(/C=N/Nc2nnc3c(n2)[nH]c2ccccc23)c1OC | 13.1% (active) |
| CCOc1cc(C2C(C#N)=C(N)OC(C)=C2C(C)=O)cc(Br)c1O (configuration not stated) | 213% (active) |
| COc1ccc(/C=C/C(=O)c2nc3ccccc3n2CC(=O)c2ccc(OC)cc2)cc1 | -1.84% (inactive) |
| CSc1nnc(N(CCC#N)CCC#N)s1 | 35.1% (active) |
| CC(C)NC(=S)N/N=C/c1sc(N2CCCCC2)nc1-c1cccs1 | 11.2% (inactive) |
| CSc1nc(C)nc(N/C=C(\C#N)S(=O)(=O)c2ccccc2Cl)n1 | 6.97% (inactive) |
| CCOc1ccc2nc3cc(NCc4ccc(OC)cc4)ccc3c(N)c2c1 | 4.24% (inactive) |
| Cc1cc(C)c[n+](-c2[nH]c(=O)sc2/C=N/NC([S-])=Nc2ccccc2)c1 | -0.42% (inactive) |
| COc1ccc2nc(C)c3cc(C)oc3c2c1 | 71.2% (active) |
| O=[N+]([O-])c1cc(-c2ccn[nH]2)ccc1Cl | 10.1% (inactive) |
| COc1cc(-c2c(-c3ccc4c(c3)OCO4)noc2C)ccc1F | 37.8% (active) |
| CCc1cccc2cc3c(N)c(C(=O)Nc4ccc(S(=O)(=O)N5CCCC5)cc4)sc3nc12 | 24.8% (active) |
| CN(C)c1ccc(/C=C/c2cc[n+](C)cc2)cc1 | 28.1% (active) |
| Cc1noc(C)c1S(=O)(=O)N(C)C[C@H]1Oc2ccc(NC(=O)CCC(F)(F)F)cc2C(=O)N([C@H](C)CO)C[C@@H]1C | 10.2% (inactive) |
| O=C(Nc1ccc(F)cc1)OCCN1CCN(Cc2ccccc2)CCC1=O | 5.99% (inactive) |
| CCOC(=O)C1CCCN(C(=O)c2cccc(S(=O)(=O)N3CC(C)OC(C)C3)c2)C1 (configuration not stated) | -1.51% (inactive) |
